# Calls of active or inactive are those of the source.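 How the source made its calls: active means inhibition of 30% or more at any tested concentration; inactive means the rest.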
# Tested on: M17 leucyl aminopeptidase (Plasmodium falciparum 3D7)
# Assay: PfM17LAP leucine aminopeptidase inhibitors, dose response, counter-screen for PfM1AAP inhibitor project, biochemical, QFRET (AID 588682)
# Conditions: recombinant PfM17LAP, H-Leu-NHMec fluorogenic cleavage; series mostly up to 100 µM
# Summary of the method: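 Material: Recombinant PfM17LAP enzyme | Amount: Enzyme at 5 µg/mL | Schedule: 90 min, room temperature | Reagent: Fluorogenic substrate, 0.1 mM | Detection: Fluorescence 370/460 nm | Control set: no-enzyme background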
row,SMILES,outcome
1,CC[C@H](C)[C@H](NS(=O)(=O)c1ccc(Br)s1)C(=O)NCc1ccc(F)cc1,inactive
2,O=C(NCc1ccc2c(c1)OCO2)C1CCN(S(=O)(=O)c2ccc(-c3cccc(F)c3)s2)CC1,inactive
3,COc1cccc(-c2ccc(S(=O)(=O)N3CCC(C(=O)NCc4ccc5c(c4)OCO5)CC3)s2)c1,inactive
4,O=C(NCc1ccc2c(c1)OCO2)C1CCN(S(=O)(=O)c2ccc(-c3cncc4ccccc34)s2)CC1,inactive
5,CC[C@H](C)[C@H](NS(=O)(=O)c1ccc(Br)s1)C(=O)O,inactive
6,CC[C@H](C)[C@H](NS(=O)(=O)c1cccs1)C(=O)NCc1ccc(F)cc1,inactive
7,O=C(NCc1ccc2c(c1)OCO2)C1CCN(S(=O)(=O)c2ccc(-c3ccc(F)cc3)s2)CC1,inactive
8,CC[C@H](C)[C@H](NS(=O)(=O)c1ccc(Br)s1)C(=O)NCc1ccc(C(F)(F)F)cc1,inactive
9,CN(C)c1ccc(CNC(=O)C2CCN(S(=O)(=O)c3ccc(Br)s3)CC2)cc1,inactive
10,CC[C@H](C)[C@H](NC(=O)c1ccc([N+](=O)[O-])cc1)C(=O)NCc1ccc(C(F)(F)F)cc1,inactive
11,O=C(NCc1ccc2c(c1)OCO2)C1CCN(S(=O)(=O)c2ccc(-c3ccccc3)s2)CC1,inactive
12,CC[C@H](C)[C@H](NC(=O)c1ccc([N+](=O)[O-])cc1)C(=O)NCc1ccc(F)cc1,inactive
13,CC[C@H](C)[C@H](NC(=O)c1ccc(C(C)(C)C)cc1)C(=O)NCc1ccc(C(F)(F)F)cc1,inactive
14,CC[C@H](C)[C@H](NC(=O)c1ccc([N+](=O)[O-])cc1)C(=O)NCc1ccccc1,inactive
